Values after ≈ are worked out from the molar mass of the structure shown.

Common to all, as to type: functional
For experiment [1], the system named is Talaromyces marneffei. Nature of the experiment: Antifungal activity against Penicillium marneffei by serial plate dilution method. In a few lines: (§1)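 Agar of peptone 1 g, D-glucose 4 g and agar 2 g per 100 mL water, pH 5.7, was lawned with a fungal spore suspension in normal saline. The excess was decanted and plates were dried at 37 °C for 1 h. Wells were punched and compounds in DMSO were added, with a DMSO control. Plates were run in triplicate at 37 °C for 3–4 days, and the inhibition zone diameter was measured.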

For experiment [2], the system named is Aspergillus flavus. Nature of the experiment: Antifungal activity against Aspergillus flavus NCIM 524 by serial plate dilution method. In a few lines: as §1
Experiment [3] relates to Pseudomonas aeruginosa. Nature of the experiment: Antibacterial activity against Pseudomonas aeruginosa ATTC 27853 after 16 to 18 hrs by serial plate dilution method. The note with it: ATCC27853. The gist of the method: (§2)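 Serial dilutions were made in Mueller-Hinton broth in tubes, adjusted to […] with phosphate buffer, and inoculated with a standardized bacterial suspension. Tubes were incubated at 37 °C for 16–18 h. MIC was taken as the lowest concentration with no visible growth.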

Experiment [4] concerns Pseudomonas aeruginosa. Kind of experiment: microbe, parasite or virus in culture. The following applies: ATCC27853, read-out: IZ.
For experiment [5], the system named is Klebsiella pneumoniae. Kind of experiment: microbe, parasite or virus in culture. The note with it: read-out: IZ.
The test system of experiment [6] is Aspergillus fumigatus. Nature of the experiment: Antifungal activity against Aspergillus fumigatus NCIM 902 at […] ug/ml after 3 to 4 days. The following applies: read-out: IZ.
Experiment [7] concerns Escherichia coli. Kind of experiment: microbe, parasite or virus in culture. The following applies: ATCC25922, read-out: IZ.
In experiment [8] the test system is Trichophyton mentagrophytes. Nature of the experiment: Antifungal activity against Trichophyton mentagrophytes at […] ug/ml after 3 to 4 days. The following applies: read-out: IZ.
The subject of experiment [9] is Staphylococcus aureus. Nature of the experiment: Antibacterial activity against Staphylococcus aureus ATTC 25923 at […] ug/ml after 3 to 4 days. The following applies: read-out: IZ.
For experiment [10], the system named is Trichophyton mentagrophytes. Nature of the experiment: Antifungal activity against Trichophyton mentagrophytes by serial plate dilution method.
Experiment [11] deals with Staphylococcus aureus. Nature of the experiment: Antibacterial activity against Staphylococcus aureus ATTC 25923 after 16 to 18 hrs by serial plate dilution method. The gist of the method: as §2
Experiment [12] concerns Aspergillus flavus. Nature of the experiment: Antifungal activity against Aspergillus flavus NCIM 524 at […] ug/ml after 3 to 4 days. The note with it: read-out: IZ.
Experiment [13] has as its system Aspergillus fumigatus. Nature of the experiment: Antifungal activity against Aspergillus fumigatus NCIM 902 by serial plate dilution method.
Experiment [14] concerns Escherichia coli. Kind of experiment: Antibacterial activity against Escherichia coli ATTC 25922 after 16 to 18 hrs by serial plate dilution method. The note with it: ATCC25922. The gist of the method: as §2
The test system of experiment [15] is Talaromyces marneffei. Nature of the experiment: Antifungal activity against Penicillium marneffei at […] ug/ml after 3 to 4 days. The note with it: read-out: IZ.
The subject of experiment [16] is Klebsiella pneumoniae. Nature of the experiment: Antibacterial activity against Klebsiella pneumoniae after 16 to 18 hrs by serial plate dilution method. In a few lines: as §2
For experiment [17], the system named is Rattus norvegicus. Kind of experiment: Antiinflammatory activity against carrageenan-induced paw oedema in albino rat at 50 mg/kg, po relative to control. In a few lines: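 Albino rats of 180–250 g were fasted 18 h and placed in groups of six. Samples were suspended in 2% w/v acacia mucilage, and the vehicle group served as control. 30 min after dosing, carrageenan (1 mg mL⁻¹, 0.1 mL) was injected subcutaneously into the right hind paw. Paw volume was measured immediately and at 3 h, and % oedema inhibition was calculated versus vehicle controls.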

Experiment [18] concerns Aspergillus flavus. Nature of the experiment: Antifungal activity against Aspergillus flavus NCIM 524 at 12 ug/ml after 3 to 4 days. The note with it: read-out: IZ. In a few lines:
as §1

For experiment [19], the system named is Trichophyton mentagrophytes. Nature of the experiment: Antifungal activity against Trichophyton mentagrophytes at 12 ug/ml after 3 to 4 days. The note with it: read-out: IZ. The gist of the method: as §1

For orientation: MIC means the least concentration at which growth counts as inhibited. A higher MIC goes with a less susceptible organism. One may read the inhibition in vivo as how much of the control response was suppressed. A high value points to strong suppression. For the compound `Clc1cc(Cl)c(Cl)c(-c2nnc3sc(-c4ccncc4Br)nn23)c1`, the minimal inhibitory concentration (MIC) in [1], in experiment [2], in [3], in [10], in experiment [11] and in experiment [13] was 6.25 µg/mL (≈ 13.5 µM) each time. The MIC in experiment [14] and in [16] was 6.25 µg/mL (≈ 13.5 µM) throughout. Also, the zone of inhibition at 6.25 µg/mL in [4], in experiment [5], in experiment [6], in experiment [7], in experiment [8] and in experiment [9] was 16 mm in each case. The zone of inhibition at 6.25 µg/mL in [12] and in experiment [15] was 16 mm throughout. The compound further yielded an inhibition in vivo at 50 mg/kg in [17] of 19.4%.
Regarding `NC(=O)c1cc(C2=Nn3c(nnc3-c3cc(Cl)cc(Cl)c3Cl)SC2)ccc1O`, the minimal inhibitory concentration (MIC) in [1], in experiment [2], in [3], in experiment [10], in experiment [11] and in experiment [13] was 6.25 µg/mL (≈ 13.7 µM) in each case. Further, the MIC in experiment [14] and in experiment [16] was 6.25 µg/mL (≈ 13.7 µM) each time. In addition, the zone of inhibition at 6.25 µg/mL in experiment [4], in [5], in experiment [6], in experiment [7], in experiment [8] and in experiment [9] was 16 mm throughout. Besides, the zone of inhibition at 6.25 µg/mL in [12] and in [15] was 16 mm throughout.
Consider `CSc1ccc(C2=Nn3c(nnc3-c3cc(Cl)cc(Cl)c3Cl)SC2)cc1`, for which the MIC in experiment [1], in [2], in [3], in experiment [10], in experiment [11] and in experiment [13] was 6.25 µg/mL (≈ 14.1 µM) in each case. In addition, the minimal inhibitory concentration (MIC) in [14] and in experiment [16] was 6.25 µg/mL (≈ 14.1 µM) each time. The zone of inhibition at 6.25 µg/mL in experiment [4], in experiment [5], in experiment [6], in experiment [7], in experiment [8] and in experiment [9] was 16 mm throughout. In addition, the zone of inhibition at 6.25 µg/mL in experiment [12] and in experiment [15] was 16 mm in each case. 50 mg/kg produced 9.67% inhibition in vivo in experiment [17].
`COc1ccc(C2=Nn3c(nnc3-c3cc(Cl)cc(Cl)c3Cl)SC2)cc1`: the minimal inhibitory concentration (MIC) in experiment [1], in experiment [2], in experiment [3], in [10], in experiment [11] and in experiment [13] was 6.25 µg/mL (≈ 14.7 µM) throughout. Moreover, the minimal inhibitory concentration (MIC) in experiment [14] and in [16] was 6.25 µg/mL (≈ 14.7 µM) each time. The zone of inhibition at 6.25 µg/mL in [4], in experiment [5], in [6], in experiment [7], in experiment [8] and in [9] was 16 mm in each case. Besides, the zone of inhibition at 6.25 µg/mL in experiment [12] and in experiment [15] was 16 mm each time. The compound further yielded an inhibition in vivo at 50 mg/kg in experiment [17] of 19.4%.
As to `Clc1ccc(C2=Nn3c(nnc3-c3cc(Cl)cc(Cl)c3Cl)SC2)cc1`, the minimum inhibitory concentration (MIC) in experiment [1], in [2], in experiment [3], in [10], in experiment [11] and in [13] was 6.25 µg/mL (≈ 14.5 µM) in each case. Moreover, the minimum inhibitory concentration (MIC) in experiment [14] and in experiment [16] was 6.25 µg/mL (≈ 14.5 µM) in each case. The zone of inhibition at 6.25 µg/mL in [4], in experiment [5], in experiment [6], in [7], in experiment [8] and in experiment [9] was 16 mm throughout. Moreover, the zone of inhibition at 6.25 µg/mL in experiment [12] and in experiment [15] was 16 mm each time. For the same compound, in [17], 50 mg/kg produced 30.6% inhibition in vivo.
Take `Clc1cc(Cl)cc(-c2nn3c(-c4cc(Cl)cc(Cl)c4Cl)nnc3s2)c1`: the MIC in [1], in experiment [2], in [3], in experiment [10], in [11] and in experiment [13] was 6.25 µg/mL (≈ 13.9 µM) throughout. Further, the MIC in experiment [14] and in experiment [16] was 6.25 µg/mL (≈ 13.9 µM) each time. For the same compound, the zone of inhibition at 6.25 µg/mL in experiment [4], in experiment [5], in experiment [6], in [7], in experiment [8] and in experiment [9] was 16 mm throughout. For the same compound, the zone of inhibition at 6.25 µg/mL in [12] and in [15] was 16 mm in each case.
As to `Clc1cc(Cl)c(Cl)c(-c2nnc3sc(COc4ccccc4)nn23)c1`, the MIC in [1] is 6.25 µg/mL (≈ 15.2 µM); in experiment [2] it was 12 µg/mL (≈ 29.1 µM); in experiment [3], 6.25 µg/mL (≈ 15.2 µM); in [10] it was 12 µg/mL (≈ 29.1 µM); in experiment [11], 6.25 µg/mL (≈ 15.2 µM); in experiment [13] it was 6.25 µg/mL (≈ 15.2 µM). In addition, the minimal inhibitory concentration (MIC) in experiment [14] and in experiment [16] was 6.25 µg/mL (≈ 15.2 µM) each time. Moreover, the zone of inhibition at 12 µg/mL in [18] and in experiment [19] was 11 mm in each case. In addition, the zone of inhibition at 6.25 µg/mL in experiment [4], in experiment [5], in experiment [6], in experiment [7], in [9] and in experiment [15] was 16 mm throughout.
As for `Clc1cc(Cl)c(Cl)c(-c2nnc3sc(-c4ccncc4)nn23)c1`, the minimum inhibitory concentration (MIC) in experiment [1], in experiment [2], in [3], in experiment [10], in experiment [11] and in experiment [13] was 6.25 µg/mL (≈ 16.3 µM) throughout. Moreover, the MIC in experiment [14] and in [16] was 6.25 µg/mL (≈ 16.3 µM) each time. The zone of inhibition at 6.25 µg/mL in experiment [4], in experiment [5], in experiment [6], in experiment [7], in experiment [8] and in [9] was 16 mm each time. Moreover, the zone of inhibition at 6.25 µg/mL in [12] and in experiment [15] was 16 mm in each case. In addition, the inhibition in vivo at 50 mg/kg in experiment [17] was 11.3%.

These data come from ChEMBL document CHEMBL1149822, “Synthesis, antimicrobial and anti-inflammatory activities of some 1,2,4-triazolo[3,4-b][1,3,4]thiadiazoles and 1,2,4-triazolo[3,4-b][1,3,4]thiadiazines bearing trichlorophenyl moiety” (2008).
